From ChEMBL document CHEMBL1139027, “Design and synthesis of potent and subtype-selective PPARalpha agonists” (Bioorg Med Chem Lett, 2006) come the findings set out here.

Some results are limits rather than exact numbers.

Assay [1] addresses T1, Peroxisome proliferator-activated receptor alpha (Homo sapiens, UniProt Q07869).
T1 sequence (Q07869 whole entry): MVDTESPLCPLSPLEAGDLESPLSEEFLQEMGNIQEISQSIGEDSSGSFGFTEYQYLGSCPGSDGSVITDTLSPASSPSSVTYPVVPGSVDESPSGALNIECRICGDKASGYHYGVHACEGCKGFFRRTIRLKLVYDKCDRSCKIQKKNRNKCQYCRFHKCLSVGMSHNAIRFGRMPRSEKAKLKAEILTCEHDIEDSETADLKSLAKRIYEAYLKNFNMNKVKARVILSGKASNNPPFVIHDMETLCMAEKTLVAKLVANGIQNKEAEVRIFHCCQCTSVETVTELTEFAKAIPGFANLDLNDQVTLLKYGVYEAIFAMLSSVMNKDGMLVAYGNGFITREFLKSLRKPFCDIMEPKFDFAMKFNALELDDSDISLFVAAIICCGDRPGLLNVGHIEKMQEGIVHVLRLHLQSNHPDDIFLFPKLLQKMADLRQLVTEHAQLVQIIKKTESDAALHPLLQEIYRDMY
The assay can be described thus: Binding affinity to human PPAR alpha.

Assay [2] has as its target T2, Peroxisome proliferator-activated receptor delta (Homo sapiens, UniProt Q03181).
T2 sequence (Q03181 whole entry): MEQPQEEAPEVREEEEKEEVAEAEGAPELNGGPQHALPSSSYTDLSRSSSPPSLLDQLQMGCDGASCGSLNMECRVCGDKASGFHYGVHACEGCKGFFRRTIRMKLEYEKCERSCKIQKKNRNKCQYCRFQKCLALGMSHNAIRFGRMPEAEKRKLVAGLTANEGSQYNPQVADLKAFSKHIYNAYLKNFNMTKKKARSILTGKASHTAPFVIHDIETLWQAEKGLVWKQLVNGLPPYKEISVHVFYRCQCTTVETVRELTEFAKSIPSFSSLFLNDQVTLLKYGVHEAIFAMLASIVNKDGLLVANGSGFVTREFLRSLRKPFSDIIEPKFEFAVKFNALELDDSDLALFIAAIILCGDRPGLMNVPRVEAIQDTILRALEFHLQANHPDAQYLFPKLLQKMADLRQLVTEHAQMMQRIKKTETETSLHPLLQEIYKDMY
The assay can be described thus: Binding affinity to human PPAR delta.

For assay [3], the target named is T3, Peroxisome proliferator-activated receptor gamma (Homo sapiens, UniProt P37231).
T3 sequence (P37231 whole entry): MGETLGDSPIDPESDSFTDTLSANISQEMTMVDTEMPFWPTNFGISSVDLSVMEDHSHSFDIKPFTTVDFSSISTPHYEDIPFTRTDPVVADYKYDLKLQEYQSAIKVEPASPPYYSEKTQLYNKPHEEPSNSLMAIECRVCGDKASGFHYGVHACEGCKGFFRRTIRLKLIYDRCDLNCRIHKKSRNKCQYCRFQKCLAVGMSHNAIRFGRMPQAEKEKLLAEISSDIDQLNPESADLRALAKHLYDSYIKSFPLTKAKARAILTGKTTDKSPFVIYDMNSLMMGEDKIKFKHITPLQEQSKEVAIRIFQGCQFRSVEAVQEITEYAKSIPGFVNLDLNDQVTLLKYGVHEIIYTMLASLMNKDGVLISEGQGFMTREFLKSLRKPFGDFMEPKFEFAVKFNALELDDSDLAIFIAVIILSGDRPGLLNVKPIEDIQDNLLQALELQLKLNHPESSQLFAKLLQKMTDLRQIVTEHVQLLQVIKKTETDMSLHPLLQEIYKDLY

In assay [4] the target is T3, Peroxisome proliferator-activated receptor gamma. It is filed as functional, cell-based, COS-1.
In assay [5] the target is T1, Peroxisome proliferator-activated receptor alpha. The assay can be described thus: Transactivation by human PPAR alpha in COS1 cells. It is filed as functional, cell-based, COS-1.
Assay [6] concerns the target T2, Peroxisome proliferator-activated receptor delta. The assay can be described thus: Transactivation by human PPAR delta in COS1 cells. It is filed as functional, cell-based, COS-1.
A further assay deals with Cytochrome P450 2C9 (Homo sapiens, UniProt P11712).
Chain of Cytochrome P450 2C9 (P11712 whole entry): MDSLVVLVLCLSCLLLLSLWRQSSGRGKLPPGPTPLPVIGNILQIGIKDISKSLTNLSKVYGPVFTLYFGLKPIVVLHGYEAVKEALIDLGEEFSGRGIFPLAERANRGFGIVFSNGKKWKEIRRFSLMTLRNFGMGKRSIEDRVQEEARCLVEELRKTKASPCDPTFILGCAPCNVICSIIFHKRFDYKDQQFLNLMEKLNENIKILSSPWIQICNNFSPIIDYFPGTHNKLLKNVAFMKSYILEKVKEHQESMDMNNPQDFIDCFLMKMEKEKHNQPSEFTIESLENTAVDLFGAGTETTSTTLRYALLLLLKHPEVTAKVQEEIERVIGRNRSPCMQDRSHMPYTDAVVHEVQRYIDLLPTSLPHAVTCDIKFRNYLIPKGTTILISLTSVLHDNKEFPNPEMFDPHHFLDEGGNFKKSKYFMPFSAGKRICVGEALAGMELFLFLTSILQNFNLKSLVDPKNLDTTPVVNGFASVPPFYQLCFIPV
For assay [7], the system named is Syrian golden hamster. The assay can be described thus: Decrease in cholesterol level in Golden Syrian hamster at 100 mg/kg, po. Further details: scale not given: the % may be the effect or the level left; call rule not given here. It is filed as functional, Mesocricetus auratus. In a few lines: (§1)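 Male Golden Syrian hamsters (120–150 g, n = 10) on normal rodent chow with free access to water. Sodium salts were given by oral gavage once daily for 9 days in 0.5% methylcellulose vehicle. Serum cholesterol and triglycerides were measured and reported as % change.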

The subject of assay [8] is Syrian golden hamster. The assay can be described thus: Decrease in triglyceride level in Golden Syrian hamster at 100 mg/kg, po. Format: functional, Mesocricetus auratus. Further details: scale not given: the % may be the effect or the level left. In a few lines:
as §1

In assay [9] the test system is Canis familiaris. The assay can be described thus: Decrease in cholesterol level in Beagle dog at 50 mg/kg, po. It is filed as functional, Canis lupus familiaris. Further details: scale not given: the % may be the effect or the level left. In a few lines: (§2)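 Male beagle dogs (12–18 kg, n = 5) fed cholesterol-free chow ad libitum with free access to water. Compounds were suspended in 0.5% methylcellulose and gavaged daily for 14 days. Serum cholesterol is reported as a mean value, with final-day data compared against vehicle control.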

In assay [10] the test system is Canis familiaris. The assay can be described thus: Decrease in cholesterol level in Beagle dog at 4 mg/kg, po. It is filed as functional, Canis lupus familiaris. Further details: scale not given: the % may be the effect or the level left. In a few lines: as §2

`O=C(O)C(Cc1ccc(OCCCOc2ccc(Oc3ccc(F)cc3)cc2Cl)cc1)c1ccccc1` (centres undefined): the IC50 – broadly, the concentration that gives 50% inhibition – is 262 nM in assay [1], 1340 nM in assay [2] (read-out: IC50) and “Not Active” in assay [3].

With `CCC(CC)(Oc1ccc(OCCCOc2ccc(Oc3ccc(F)cc3)cc2Cl)cc1)C(=O)O`, the values for the EC50 entry in assay [4] (cos-1) and in [5] (read-out: EC50) were “Not Active” and 2.7 nM, respectively. Moreover, the IC50 in assay [1] is 22 nM; in assay [2], “Not Active”; in assay [3], “Not Active”.

`CC[C@](C)(Oc1ccc(OCCCOc2ccc(Oc3ccc(F)cc3)cc2Cl)cc1)C(=O)O`: the values for the EC50 result in assay [4] (cos-1) and in assay [5] (read-out: EC50) were “Not Active” and 3 nM, respectively. Also, the concentration for half-maximal inhibition (IC50) was 6 nM in [1], 1090 nM in assay [2] (read-out: IC50) and “Not Active” in assay [3].

In the case of `CC[C@@](C)(Oc1ccc(OCCCOc2ccc(Oc3ccc(F)cc3)cc2Cl)cc1)C(=O)O`, the EC50 (in general, the concentration that produces a half-maximal response) is > 3000 nM in assay [4] (read-out: EC50) and 20 nM in [5] (read-out: EC50). The IC50 was 101 nM in assay [1], 2410 nM in [2] (read-out: IC50) and “Not Active” in assay [3].

As for `CCC(C)(Oc1ccc(OCCCOc2ccc(Oc3ccc(F)cc3)cc2Cl)cc1)C(=O)O` (centres undefined), the EC50 result was “Not Active” in assay [4] (cos-1) and 2.5 nM in assay [5] (read-out: EC50). Further, the IC50 in assay [1] is 5 nM; in assay [2], “Not Active”; in assay [3] (read-out: IC50) it was 1240 nM.

Turning to `CC(C)(Oc1ccc(OCCOc2ccc(Oc3ccc(F)cc3)cc2Cl)cc1)C(=O)O`, the EC50 result in assay [4] (cos-1) is “Not Active”; in assay [6] (cos-1), “Not Active”; in assay [5] (read-out: EC50), 62 nM; in [1] (read-out: EC50) it was 87 nM; in assay [2], “Not Active”; in assay [3] it was “Not Active”.

`O=C(O)CCc1ccc(OCCCOc2ccc(Oc3ccc(F)cc3)cc2Cl)cc1`: the IC50 in [1] was 675 nM; in assay [2] (read-out: IC50), > 50 nM.

In the case of `CCC1(CC)C=C(C(F)(F)F)c2cc(Cl)c(OCCCOc3ccc(O[C@](C)(CC)C(=O)O)cc3)cc2O1`, the IC50 in [1] is 125 nM; in assay [2] it was “Not Active”; in assay [3], “Not Active”.

As for `CC[C@@](C)(Oc1ccc(OCCCOc2ccc3c(C(F)(F)F)cc(=O)oc3c2Cl)cc1)C(=O)O`, the IC50 was 157 nM in [1], 3270 nM in [2] (read-out: IC50) and “Not Active” in [3].

`CC[C@@](C)(Cc1ccc(OCCCOc2ccccc2Cl)cc1)C(=O)O`: the EC50 in assay [5] (read-out: EC50) was 54.1 nM. Besides, the IC50 in assay [1] was 42 nM; in assay [2] (read-out: IC50), 4630 nM.

Consider `CCCc1cc(Oc2ccc(F)cc2)ccc1OCCCOc1ccc(OC(C)(C)C(=O)O)cc1`, for which the EC50 in assay [6] (read-out: EC50) was determined as 55 nM; in [5] (read-out: EC50) it was 51 nM; in assay [1] (read-out: EC50), 110 nM; in [2] (read-out: EC50), 106 nM.

For `CC[C@@](C)(Cc1ccc(OCCCOc2ccc3c(C(F)(F)F)cc(=O)oc3c2C)cc1)C(=O)O`, in assay [5] (read-out: EC50), the half-maximal effective concentration (EC50) was 10 nM. Moreover, the IC50 in [1] is 49 nM; in assay [2] (read-out: IC50), 134 nM; in [3] it was “Not Active”.

`CCC(Cc1ccc(OCCCOc2ccc(Oc3ccc(F)cc3)cc2Cl)cc1)C(=O)O` (centres undefined): the IC50 is 156 nM in assay [1], 1170 nM in assay [2] (read-out: IC50) and “Not Active” in assay [3].

Regarding `CC(Cc1ccc(OCCCOc2ccc(Oc3ccc(F)cc3)cc2Cl)cc1)C(=O)O` (centres undefined), the results for the IC50 in [1], in assay [2] (read-out: IC50) and in assay [3] were 208 nM, 4070 nM and “Not Active”, respectively.

As to `CC[C@@](C)(Cc1ccc(OCCCOc2ccc(CC(F)(F)F)cc2Cl)cc1)C(=O)O`, the EC50 entry is “Not Active” in assay [4] (cos-1) and < 1 nM in assay [5] (read-out: EC50). Besides, the IC50 on Cytochrome P450 2C9 is < 50 nM; in assay [1], < 1 nM; in assay [2] (read-out: IC50) it was > 70000 nM; in [3] (read-out: IC50), > 6000 nM.

With `CC[C@@](C)(Cc1ccc(OCCCOc2ccc3c(C)cc(O)nc3c2)cc1)C(=O)O`, the IC50 in assay [1] was 6090 nM; in [2], “Not Active”; in assay [3], “Not Active”.

In the case of `CC(C)(Oc1ccc(OCCCOc2ccc(Oc3ccc(F)cc3)cc2Cl)cc1)C(=O)O`, the EC50 in assay [6] (read-out: EC50) is > 3000 nM; in assay [5] (read-out: EC50), 20 nM. Besides, the IC50 in [1] was 30 nM; in [2] (read-out: IC50), 2390 nM.

`CCCc1cc(Oc2ccc(F)cc2)ccc1OCCCOc1ccc(C2SC(=O)NC2=O)cc1` (centres undefined): the EC50 entry in assay [6] (cos-1), in assay [5] (cos-1), in [1] and in [2] was “Not Active” each time.

Turning to `CC(C)(Oc1ccc(OCCCCOc2ccc(Oc3ccc(F)cc3)cc2Cl)cc1)C(=O)O`, the EC50 in [6] (read-out: EC50) was found to be 284 nM; in assay [5] (read-out: EC50), 35 nM; in [1] (read-out: EC50), 66 nM; in assay [2] (read-out: EC50), 545 nM.

On to `CC(C)(Oc1cccc(OCCCOc2ccc(Oc3ccc(F)cc3)cc2Cl)c1)C(=O)O`, for which the EC50 in assay [5] (read-out: EC50) was 21 nM; in [1] (read-out: EC50), 36 nM; in [3], “Not Active”.

As to `CCCC(Cc1ccc(OCCCOc2ccc(Oc3ccc(F)cc3)cc2Cl)cc1)C(=O)O` (centres undefined), the concentration giving a half-maximal response (EC50) in assay [5] (read-out: EC50) was determined as 454 nM. For the same compound, the IC50 in assay [1] is 130 nM; in [2] (read-out: IC50), 1130 nM; in assay [3], “Not Active”.

For `O=C(O)C(Cc1ccc(OCCCOc2ccc(Oc3ccc(F)cc3)cc2Cl)cc1)C1CCC1` (centres undefined), the EC50 entry is “Not Active” in assay [4] (cos-1) and 15 nM in [5] (read-out: EC50). The 50% inhibitory concentration (IC50) in assay [1] is 116 nM; in assay [2] (read-out: IC50), 1350 nM; in assay [3], “Not Active”.

As for `CC(C)(Oc1ccccc1OCCCOc1ccc(Oc2ccc(F)cc2)cc1Cl)C(=O)O`, the EC50 entry in assay [1], in assay [2] and in assay [3] was “Not Active” throughout.

`CC(C)OC(=O)C(C)(C)Oc1ccc(C(=O)c2ccc(Cl)cc2)cc1` [FENOFIBRATE]: the figures for the Activity with Syrian golden hamster [7], in the assay on Syrian golden hamster [8] and in the assay on Canis familiaris [9] were -31%, -30% and -18%, respectively.

As for `CCC(C)(C)C(=O)O[C@H]1C[C@@H](C)C=C2C=C[C@H](C)[C@H](CC[C@@H]3C[C@@H](O)CC(=O)O3)[C@H]21` [SIMVASTATIN], the Activity in the assay on Canis familiaris [10] is reported as -19%.
